# Shown are actives, neighbours in structure and some others; about 4.5% of the full set was active somewhere.
# TAAR1 agonist = human TAAR1 agonism. CHO RD-HGA16 TAAR1, Fluo-8 calcium fluorescence; vehicle wells 0%, saturating PEA agonist 100%. 360,000 tested, 0.99% active. activation, % at 3 µM. AID 624467. Q96RJ0;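 active means activation above the mean activation of all test compounds in the run plus 3 SD, cut at about 38% in these data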
#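 System: CHO RD-HGA16 cells carrying human TAAR1 plus Gα16; Incubation: 17-24 h seeding, 75 min 37 °C dye, 30 min RT; Measured by: Fluo-8 fluorescence, 5 s baseline then 140 s kinetic read; Control set: DMSO and PEA EC100; Replication: single well for each compound.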
# OX1R antag-1 = blocks the human orexin 1 receptor | inhibition, % at 5 µM | AID 434989 | CHO/OX1R cells, Fluo-8 calcium fluorescence, orexin A | O43613 | 330,000 tested, 0.43% active;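 active means inhibition above its plate's threshold, mean inhibition of all tested compounds on the plate plus 3 SD, cut at about 37% in these data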;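 further: 0% = orexin A challenge wells and 100% = SB-334867-A antagonist wells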
# Target sequence (O43613 whole entry, looked up): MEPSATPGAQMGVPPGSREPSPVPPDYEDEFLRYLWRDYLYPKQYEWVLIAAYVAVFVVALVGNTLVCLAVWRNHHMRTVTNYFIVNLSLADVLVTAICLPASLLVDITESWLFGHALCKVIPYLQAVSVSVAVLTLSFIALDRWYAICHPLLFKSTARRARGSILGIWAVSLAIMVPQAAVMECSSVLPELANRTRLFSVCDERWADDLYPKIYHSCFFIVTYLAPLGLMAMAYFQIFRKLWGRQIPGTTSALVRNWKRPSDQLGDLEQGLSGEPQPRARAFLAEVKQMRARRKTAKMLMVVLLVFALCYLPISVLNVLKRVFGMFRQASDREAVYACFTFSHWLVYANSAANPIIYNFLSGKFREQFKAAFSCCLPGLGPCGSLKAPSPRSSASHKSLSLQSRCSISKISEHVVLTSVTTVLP
# GPR7 antagonist = antagonists of human GPR7 (neuropeptides B/W receptor 1). P48145. GPR7-expressing cells, fluorescence antagonist assay. inhibition, % at 4.4 µM. 290,000 tested, 1.1% active; in the data active means inhibition above about 16%, passing the limit was not always enough;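 further: cells stimulated with the agonist NPW; 0% = agonist with vehicle and 100% = vehicle without agonist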
# Target sequence (P48145 whole entry, looked up): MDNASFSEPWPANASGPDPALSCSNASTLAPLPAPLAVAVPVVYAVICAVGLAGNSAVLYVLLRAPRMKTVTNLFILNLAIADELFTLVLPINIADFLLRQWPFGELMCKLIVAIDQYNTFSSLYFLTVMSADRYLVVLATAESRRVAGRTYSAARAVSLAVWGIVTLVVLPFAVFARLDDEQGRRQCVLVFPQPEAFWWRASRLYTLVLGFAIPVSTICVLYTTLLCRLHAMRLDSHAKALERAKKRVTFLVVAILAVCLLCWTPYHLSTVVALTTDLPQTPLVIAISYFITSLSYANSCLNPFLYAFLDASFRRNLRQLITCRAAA
# OX1R antag-2 = antagonists of human orexin 1 receptor (OX1R). O43613. OX1R-expressing cells, FRET antagonist read-out. inhibition, % at 6.6 µM. 330,000 tested, 1.8% active. AID 485270; in the data active means inhibition mostly above about 38%, no sharp cut-off; inactive means mostly below about 40%;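 further: 0% = agonist challenge alone and 100% = reference antagonist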
# TAAR1 antagonist = human TAAR1 antagonism. Q96RJ0. CHO RD-HGA16 TAAR1, Fluo-8 calcium fluorescence, antagonist. inhibition, % at 3 µM. 360,000 tested, 1.5% active;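 active means inhibition above a per-plate cutoff, the mean inhibition of test compounds on that plate plus 3 SD, cut at about 49% in these data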;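 further: 0% = DMSO plus EC80 beta-PEA response and 100% = DMSO alone without agonist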
#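 Test system: RD-HGA16 CHO cells with stable hTAAR1 and Gα16 / Probe or stimulus: EC80 β-phenethylamine stimulus / Times: seeding 17-24 h prior, 75-min 37 °C, 30-min RT dye loading / Detection: Fluo-8 calcium-sensitive fluorescence / Read-out basis: % inhibition scaled between DMSO and EC80 PEA controls / Repeats: singlicate, one well per test compound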
# CHO parental Ca = counter-screen for OX1R antagonists: effect in parental CHO cells. parental CHO-K1, ATP-induced calcium, Fluo-8 fluorescence. 330,000 tested, 0.63% active. inhibition, % at 5.6 µM;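 active means inhibition above that plate's mean sample inhibition plus 3 SD, cut at about 26% in these data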;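 further: 0% = ATP-challenged DMSO wells and 100% = DMSO wells without ATP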
#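 Assay system – parental CHO cells · Reagent – ATP stimulus · Detection – intracellular calcium via Fluo-8 no-wash fluorescent dye · Evaluation – percent inhibition of ATP-evoked calcium rise, normalized to controls · Controls – ATP wells versus no-ATP DMSO wells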
# TAAR1 ag confirm = human TAAR1 agonism, confirmed; activation, % at 3 µM; CHO RD-HGA16 TAAR1, Fluo-8 calcium fluorescence; scaled: DMSO 0%, maximal phenethylamine 100%; shares compounds with TAAR1 agonist; 2,400 tested, 82% active;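 active means activation above a cutoff set at the run's mean compound activation plus 3 SD, cut at about 39% in these data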
# Ga16 nonsel ag = nonselective agonist in parental cells, TAAR1 agonist counter-screen; activation, % at 3 µM; shares compounds with TAAR1 agonist; CHO-Ga16 parental, Fluo-8 calcium fluorescence; normalized to maximal ATP response, DMSO zero; 2,400 tested, 50% active; AID 651787;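 active means activation above the run cutoff, the mean activation over all tested wells plus 3 SD, cut at about 12% in these data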;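 further: 0% = DMSO wells and 100% = maximal ATP response on the peak over basal ratio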
# TAAR1 desensitize = counter-screen for human TAAR1 agonists: agonists that desensitize TAAR1; inhibition, % at 3 µM; 2,400 tested, 46% active; shares compounds with TAAR1 agonist; AID 651951; CHO RD-HGA16 hTAAR1, Fluo-8 calcium, beta-PEA response inhibition;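 active means inhibition above the run cutoff, the mean inhibition of all test compounds plus 3 SD, cut at about 49% in these data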;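 further: beta-PEA stimulus applied at its EC80; loss of beta-PEA calcium signal after compound pretreatment read as receptor desensitization; 0% = DMSO with beta-PEA at EC80 and 100% = DMSO alone without agonist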
# Ga16 nonsel ant = nonselective Ga16 antagonist in TAAR1 agonist counter-screen; shares compounds with TAAR1 agonist; CHO-Ga16 ATP-induced calcium, Fluo-8 fluorescence; inhibition, % at 3 µM; 2,400 tested, 39% active; AID 651952;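 active means inhibition above the plate's mean compound inhibition plus 3 SD, computed per plate, cut at about 22% in these data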;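 further: 0% = EC80 ATP with DMSO and 100% = DMSO wells without ATP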
# * = called active by the depositor; . = no result given.
SMILES,TAAR1 agonist,OX1R antag-1,GPR7 antagonist,OX1R antag-2,TAAR1 antagonist,CHO parental Ca,TAAR1 ag confirm,Ga16 nonsel ag,TAAR1 desensitize,Ga16 nonsel ant
Cc1nc(-c2ccccc2)sc1C(=O)Nc1ccccc1F,9,-31,-9,5,8,-18,.,.,.,.
O=C1NC(=O)C(CC(=O)N(Cc2ccco2)C2(C(=O)NC3CCCC3)CCCCC2)N1 (stereo not drawn),4,-5,11,15,1,-9,.,.,.,.
O=C(Nc1ncc(S(=O)(=O)c2ccc([N+](=O)[O-])cc2)s1)c1ccccc1F,101*,54*,-2,31,59*,39*,110*,61*,84*,51*
CCC(C)(C)n1nnnc1C(c1ccc(O)c(OC)c1)N1CCc2ccccc2C1 (stereo not drawn),104*,-22,0,10,92*,-8,106*,15*,100*,12
N#C/C(=C\c1ccc(N2CCOCC2)o1)c1nc2ccccc2[nH]1,92*,-3,12,32,27,7,76*,101*,58*,52*
COc1cc(COc2ccc(-c3nnco3)cc2)ccc1OC(F)F,48*,-13,-7,14,20,-9,2,2,-1,6
CCC(c1nnnn1Cc1ccco1)N(CCc1ccccc1)Cc1cc2cc(C)ccc2[nH]c1=O (stereo not drawn),.,-27,.,14,.,-34,.,3,.,6
CCCCC(=O)Nc1ccc(C(=O)Nc2ccc(OC)cc2[N+](=O)[O-])cc1,99*,24,-5,32,76*,27,18,4,26,20
Nc1ccn([C@@H]2O[C@H](C(=O)N[C@H](Cc3ccccc3)C(=O)NCC(F)(F)F)[C@@H](O)[C@H]2O)c(=O)n1,2,.,.,.,-16,.,.,.,.,.
CN(C)c1ccc(C=C2SC(=S)NC2=O)cc1,69*,.,.,.,57*,.,57*,85*,69*,78*
CN1/C(=C\C=C2/SC(=S)N(CC(=O)O)C2=O)C(C)(C)c2ccccc21,235*,77*,17,34,84*,69*,114*,121*,66*,61*
COC(=O)c1ccc(OCCOc2ccccc2)cc1,-1,-14,-6,28,-2,-3,.,.,.,.
COc1ccc(Cc2ccccc2C(=O)O)cc1,1,.,.,.,-7,.,.,.,.,.
CCOC(=O)CC(=O)CSc1ncnc2c1nnn2-c1ccc(OC)cc1,1,-18,-13,22,-9,-12,.,.,.,.
COc1ccc(N(C(=O)CCl)C(C(=O)NCCc2ccccc2)c2cccs2)cc1Cl (stereo not drawn),40*,-11,5,22,28,-9,33,-1,18,20
COc1ccccc1CCn1cnc(-c2ccc(OC)c(OC)c2)c1CC(C)C,54*,.,.,.,68*,.,93*,24*,84*,45*
Cc1cc(/C=C2\C(=N)N3N=C(c4ccco4)SC3=NC2=O)c(C)n1Cc1ccccc1,130*,104*,2,10,103*,41*,107*,79*,104*,91*
CCCCCCCCN1C(=O)[C@H](CC(=O)NCCc2ccccc2OC)C[C@@]2(C(=O)OC)CC(C)(C)CC=C12,44*,.,.,.,-40,.,60*,3,24,13
CC(=O)Nc1ccc(NC2CCCCC2NS(=O)(=O)c2ccc(Cl)cc2)cc1 (stereo not drawn),5,-12,0,4,-9,-26,.,.,.,.
COc1ccccc1CNC(=O)C1CCCN(S(=O)(=O)c2cccc3nsnc23)C1 (stereo not drawn),1,-16,6,28,-6,-24,.,.,.,.
NC(Cc1ccc(C(F)(F)F)cc1)c1csc(NC(=O)Nc2ccccc2)n1 (stereo not drawn),50*,.,.,.,37,.,61*,40*,63*,53*
CN(C)c1ccc(/C=N/NC(=O)c2nnn(-c3nonc3N)c2CN(C)c2ccccc2)cc1,2,2,6,26,15,0,.,.,.,.
O=C(Nc1ccc(F)cc1)Nc1cccnc1,64*,.,3,.,-4,.,81*,6,48,5
CCCCCNC(=O)[C@@H]1CSC2c3ccccc3C(=O)N21 (stereo partly drawn),1,-29,-2,-3,-30,-19,.,.,.,.
CC1(c2ccccc2)NC(=O)N(CC(=O)N2CCc3ccccc32)C1=O (stereo not drawn),48*,.,.,.,-27,.,17,9,-1,9
SMILES,TAAR1 agonist,OX1R antag-1,GPR7 antagonist,OX1R antag-2,TAAR1 antagonist,CHO parental Ca,TAAR1 ag confirm,Ga16 nonsel ag,TAAR1 desensitize,Ga16 nonsel ant
CC(C)[C@H](NC(=O)c1ccccc1)C(=O)N1CCC[C@H]1C(=O)NCCc1ccccc1Cl,80*,.,.,.,83*,.,96*,4,93*,4
CCS(=O)(=O)N1CCC(C(=O)O)CC1,2,-9,-8,16,4,4,.,.,.,.
COc1ccc(N(CC(=O)NC2CC2)S(=O)(=O)c2ccccc2)cc1,5,-5,-8,8,-3,-2,.,.,.,.
O=C(Nc1ccccc1)Nc1ccc(NC(=O)c2ccccc2O)cc1,70*,-11,-2,0,81*,15,101*,13*,97*,30*
Cc1cccc2nc(-c3ccccc3)c(-c3ccc(CN4CCC5(CC4)CNc4ccccc45)cc3)nc12,-2,.,.,.,-29,.,.,.,.,.
Cc1cnc(NC(=O)CCCSc2nc3ccccc3s2)s1,53*,-19,5,15,61*,-1,9,2,2,4
OC[C@@H]1CN(Cc2ccc3c(c2)OCO3)C[C@H](n2cnc3c(N4CCCC4)ncnc32)O1,2,.,.,.,-16,.,.,.,.,.
CCC(C)c1ccc(NC(=S)NC2CCN(Cc3ccccc3)CC2)cc1 (stereo not drawn),58*,-3,2,2,1,3,45*,19*,39,27*
COc1ccc(NC(=O)C/C(C)=N/NC(=O)c2ccccn2)c(OC)c1,0,-30,-3,13,7,-17,.,.,.,.
COC(=O)C1=C(C)N(C)C(=NCc2ccc(OC)cc2)NC1c1cccc(C(F)(F)F)c1 (stereo not drawn),13,.,.,.,-6,.,.,.,.,.

# Screening results deposited in PubChem BioAssay by The Scripps Research Institute Molecular Screening Center.
